Experimental data taken from article PMC11229888 (RSC Advances, 2024).

Legend:
[1] = tested on: MCF-7; assay: MTT anti-proliferative assay, MCF-7; type: cell-based; settings: Homo sapiens, MCF7, read-out: IC50 MCF-7
In short: (§1)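 Cells grown in RPMI-1640 with 10% FBS, 100 units per ml penicillin and 100 μg ml−1 streptomycin at 37 °C, 5% CO2. Seeded at 1.0 × 10^4 cells per well for 48 h, then exposed to a range of test compound concentrations for 24 h. MTT (5 mg ml−1) added for 4 h, formazan dissolved in DMSO, A570 read; viability as percent of untreated; IC50 derived.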

[2] = tested on: Hep G2; assay: MTT anti-proliferative assay, Hep G2; type: cell-based; settings: Homo sapiens, HepG2, read-out: IC50 Hep G2
In short: as §1

[3] = biological target: VEGFR-2 (Homo sapiens, UniProt P35968); assay: biochemical; settings: IC50 VEGFR-2, mean ± S.D. of three experiments
Chain of VEGFR-2 (P35968 20-1356): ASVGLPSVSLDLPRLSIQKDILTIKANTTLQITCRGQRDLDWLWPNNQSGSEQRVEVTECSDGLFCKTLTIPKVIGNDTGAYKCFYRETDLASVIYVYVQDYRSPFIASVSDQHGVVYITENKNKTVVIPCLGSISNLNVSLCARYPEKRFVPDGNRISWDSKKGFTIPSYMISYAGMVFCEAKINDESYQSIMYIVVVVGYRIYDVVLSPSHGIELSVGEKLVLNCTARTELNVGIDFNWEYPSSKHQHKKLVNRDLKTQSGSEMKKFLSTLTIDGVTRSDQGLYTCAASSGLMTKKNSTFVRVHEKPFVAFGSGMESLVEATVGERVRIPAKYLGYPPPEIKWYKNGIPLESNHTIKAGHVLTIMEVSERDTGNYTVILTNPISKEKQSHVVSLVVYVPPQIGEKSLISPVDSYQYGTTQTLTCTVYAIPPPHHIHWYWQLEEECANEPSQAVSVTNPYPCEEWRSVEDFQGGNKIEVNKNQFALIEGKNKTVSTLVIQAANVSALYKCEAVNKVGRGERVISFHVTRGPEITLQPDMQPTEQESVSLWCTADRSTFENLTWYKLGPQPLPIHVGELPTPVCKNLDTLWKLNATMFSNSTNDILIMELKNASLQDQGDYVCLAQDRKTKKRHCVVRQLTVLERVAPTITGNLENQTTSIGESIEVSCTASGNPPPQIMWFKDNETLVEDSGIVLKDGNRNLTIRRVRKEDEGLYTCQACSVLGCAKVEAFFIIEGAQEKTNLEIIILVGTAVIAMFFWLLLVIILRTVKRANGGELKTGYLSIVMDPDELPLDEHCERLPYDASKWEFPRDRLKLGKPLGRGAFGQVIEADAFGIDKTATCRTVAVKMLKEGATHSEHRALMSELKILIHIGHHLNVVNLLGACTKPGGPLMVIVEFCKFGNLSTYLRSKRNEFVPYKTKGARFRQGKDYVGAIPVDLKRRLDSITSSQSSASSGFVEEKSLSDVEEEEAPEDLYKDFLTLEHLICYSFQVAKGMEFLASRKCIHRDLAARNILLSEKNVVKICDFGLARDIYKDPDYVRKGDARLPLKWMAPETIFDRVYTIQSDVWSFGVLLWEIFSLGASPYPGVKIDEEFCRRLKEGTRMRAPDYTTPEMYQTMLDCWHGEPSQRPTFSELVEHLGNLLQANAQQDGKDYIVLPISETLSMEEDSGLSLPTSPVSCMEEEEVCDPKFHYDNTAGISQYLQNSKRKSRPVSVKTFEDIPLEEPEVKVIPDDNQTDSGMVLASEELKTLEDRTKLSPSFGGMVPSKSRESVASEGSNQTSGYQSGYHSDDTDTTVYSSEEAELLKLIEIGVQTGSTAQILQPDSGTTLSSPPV

[4] = tested on: VEGFR-1; settings: read-out: IC50 VEGFR-1; cited from earlier work

Q: What does the source list for `CC(=NNC(=O)c1ccccc1)c1ccc(Nc2nnc(-c3ccc(Cl)cc3)c3ccccc23)cc1` [Compound 2a, N′-(1-[4-{(4-[4-Chlorophenyl]phthalazin-1-yl)amino}phenyl]ethylidene)benzohydrazide]?
A: IC50 [1]: 1550 ± 10 nM; IC50 [2]: 770 ± 10 nM

Q: Which results are given for `CC(=NNC(=O)c1ccccc1Br)c1ccc(Nc2nnc(-c3ccc(Cl)cc3)c3ccccc23)cc1` [Compound 2b, 2-Bromo-N′-(1-[4-{(4-[4-chlorophenyl]phthalazin-1-yl)amino}phenyl]ethylidene)benzohydrazide]?
A: IC50 [1]: 980 ± 10 nM; IC50 [2]: 630 ± 10 nM

Q: With `CC(=NNC(=O)c1ccccc1Cl)c1ccc(Nc2nnc(-c3ccc(Cl)cc3)c3ccccc23)cc1` [Compound 2c, 2-Chloro-N′-(1-[4-{(4-[4-chlorophenyl]phthalazin-1-yl)amino}phenyl]ethylidene)benzohydrazide] as the compound, how does the IC50 [1] read?
A: Its IC50 is 1740 ± 10 nM.

Q: And the IC50 [2]?
A: The IC50 was 590 ± 10 nM.

Q: For `CC(=NNC(=O)c1ccccc1O)c1ccc(Nc2nnc(-c3ccc(Cl)cc3)c3ccccc23)cc1` [Compound 2d, N′-(1-[4-{(4-[4-Chlorophenyl]phthalazin-1-yl)amino}phenyl]ethylidene)-2-hydroxybenzohydrazide], which IC50 [1] is on record?
A: The IC50 was 3710 ± 70 nM.

Q: What about the IC50 [2] of the same compound?
A: The IC50 was 2180 ± 30 nM.

Q: With `CC(=NNC(=O)c1ccc(N)cc1)c1ccc(Nc2nnc(-c3ccc(Cl)cc3)c3ccccc23)cc1` [Compound 2e, 4-Amino-N′-(1-[4-{(4-[4-chlorophenyl]phthalazin-1-yl)amino}phenyl]ethylidene)benzohydrazide] as the compound, how does the IC50 [1] read?
A: The IC50 was 710 ± 20 nM.

Q: And the IC50 [2]?
A: The IC50 was 1190 ± 40 nM.

Q: For `CC(=NNC(=O)c1cccnc1)c1ccc(Nc2nnc(-c3ccc(Cl)cc3)c3ccccc23)cc1` [Compound 2f, N′-(1-[4-{(4-[4-Chlorophenyl]phthalazin-1-yl)amino}phenyl]ethylidene)nicotinohydrazide], which IC50 [1] is on record?
A: The IC50 was 780 ± 10 nM.

Q: What about the IC50 [2] of the same compound?
A: Its IC50 is 750 ± 10 nM.

Q: Which IC50 [3] does the source give for `CC(=NNC(=O)c1ccncc1)c1ccc(Nc2nnc(-c3ccc(Cl)cc3)c3ccccc23)cc1` [Compound 2g, N′-(1-[4-{(4-[4-Chlorophenyl]phthalazin-1-yl)amino}phenyl]ethylidene)isonicotinohydrazide] here?
A: The IC50 was 148 ± 10 nM.

Q: And the IC50 [1]?
A: Its IC50 is 150 nM.

Q: What about the IC50 [2] of the same compound?
A: Its IC50 is 120 ± 10 nM.

Q: With `CC(=NNC(N)=S)c1ccc(Nc2nnc(-c3ccc(Cl)cc3)c3ccccc23)cc1` [Compound 3a, 2-(1-[4-{(4-[4-Chlorophenyl]phthalazin-1-yl)amino}phenyl]ethylidene)hydrazine-1-carbothioamide] as the compound, how does the IC50 [3] read?
A: Its IC50 is 375 ± 10 nM.

Q: And the IC50 [1]?
A: Its IC50 is 180 nM.

Q: What about the IC50 [2] of the same compound?
A: Its IC50 is 180 nM.

Q: For `CC(=NNC(=S)Nc1ccccc1)c1ccc(Nc2nnc(-c3ccc(Cl)cc3)c3ccccc23)cc1` [Compound 3b, 2-(1-[4-{(4-[4-Chlorophenyl]phthalazin-1-yl)amino}phenyl]ethylidene)-N-phenylhydrazine-1-carbothioamide], which IC50 [1] is on record?
A: Its IC50 is 870 ± 20 nM.

Q: And the IC50 [2]?
A: Its IC50 is 1530 ± 60 nM.

Q: With `O=C(Nc1ccccc1)Nc1ccc(Oc2nnc(-c3ccc(Cl)cc3)c3ccccc23)cc1` [Compound 4a, 1-(4-[{4-(4-Chlorophenyl)phthalazin-1-yl}oxy]phenyl)-3-phenylurea] as the compound, how does the IC50 [3] read?
A: The IC50 was 196 ± 10 nM.

Q: And the IC50 [1]?
A: The IC50 was 180 nM.

Q: What about the IC50 [2] of the same compound?
A: The IC50 was 90 ± 10 nM.

Q: With `S=C(Nc1ccccc1)Nc1ccc(Oc2nnc(-c3ccc(Cl)cc3)c3ccccc23)cc1` [Compound 4b, 1-(4-[{4-(4-Chlorophenyl)phthalazin-1-yl}oxy]phenyl)-3-phenylthiourea] as the compound, how does the IC50 [1] read?
A: The IC50 was 1520 ± 10 nM.

Q: What about the IC50 [2] of the same compound?
A: Its IC50 is 1630 ± 30 nM.

Q: Which IC50 [3] does the source give for `CC(=O)Nc1ccc(Oc2nnc(-c3ccc(Cl)cc3)c3ccccc23)cc1` [Compound 5a, N-(4-[{4-(4-Chlorophenyl)phthalazin-1-yl}oxy]phenyl)acetamide] here?
A: The IC50 was 548 ± 20 nM.

Q: And the IC50 [1]?
A: The IC50 was 180 nM.

Q: What about the IC50 [2] of the same compound?
A: The IC50 was 260 nM.

Q: For `O=C(Nc1ccc(Oc2nnc(-c3ccc(Cl)cc3)c3ccccc23)cc1)c1ccccc1` [Compound 5b, N-(4-[{4-(4-Chlorophenyl)phthalazin-1-yl}oxy]phenyl)benzamide], which IC50 [3] is on record?
A: The IC50 was 331 ± 10 nM.

Q: What about the IC50 [1] of the same compound?
A: Its IC50 is 150 nM.

Q: What about the IC50 [2] of the same compound?
A: Its IC50 is 220 nM.

Q: Which results are given for `O=C(Nc1ccc(Oc2nnc(-c3ccc(Cl)cc3)c3ccccc23)cc1)c1cccc([N+](=O)[O-])c1` [Compound 5c, N-(4-[{4-(4-Chlorophenyl)phthalazin-1-yl}oxy]phenyl)-3-nitrobenzamide]?
A: IC50 [1]: 180 nM; IC50 [2]: 1370 ± 140 nM

Q: Which IC50 [1] does the source give for `O=C(C=Cc1ccccc1)Nc1ccc(Oc2nnc(-c3ccc(Cl)cc3)c3ccccc23)cc1` [Compound 5d, N-(4-[{4-(4-Chlorophenyl)phthalazin-1-yl}oxy]phenyl)cinnamamide] here?
A: Its IC50 is 1120 ± 20 nM.

Q: And the IC50 [2]?
A: The IC50 was 1260 ± 30 nM.

Q: Which IC50 [1] does the source give for `CNC(=O)c1cc(Oc2ccc(NC(=O)Nc3ccc(Cl)c(C(F)(F)F)c3)cc2)ccn1` [Sorafenib, reference compound] here?
A: The IC50 was 50 ± 10 nM.

Q: What about the IC50 [2] of the same compound?
A: Its IC50 is 30 ± 10 nM.

Q: For `Clc1ccc(Nc2nnc(Cc3ccncc3)c3ccccc23)cc1` [Vatalanib], which IC50 [4] is on record?
A: Its IC50 is 380 nM.
